Screening results (PubChem)
APJ antagonist = antagonists of human apelin receptor APJ, primary screen, CHO-K1 cells, beta-arrestin complementation, luminescence. P35414. inhibition, % at 20 µM. 0.32% of 330,000 active;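 active = inhibition above about 40% at 20 µM, limit read from the data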;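 also: cells challenged with 10 nM apelin-13 agonist together with compound; plate controls were apelin-13 plus DMSO wells for no effect and DMSO wells lacking apelin-13 for full effect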
Target sequence (P35414 whole entry, looked up): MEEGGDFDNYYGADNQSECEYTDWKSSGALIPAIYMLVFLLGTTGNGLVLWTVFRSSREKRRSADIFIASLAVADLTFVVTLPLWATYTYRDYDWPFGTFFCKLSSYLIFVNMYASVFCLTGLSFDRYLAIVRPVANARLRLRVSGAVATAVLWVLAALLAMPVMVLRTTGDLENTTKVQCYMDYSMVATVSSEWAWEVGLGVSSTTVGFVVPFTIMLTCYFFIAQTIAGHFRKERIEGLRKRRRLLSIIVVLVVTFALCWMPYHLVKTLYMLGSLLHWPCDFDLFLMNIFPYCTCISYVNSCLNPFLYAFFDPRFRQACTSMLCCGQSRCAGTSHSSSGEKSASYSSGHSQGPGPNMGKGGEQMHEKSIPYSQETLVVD
APJ ag = agonists of human apelin receptor APJ, primary screen, CHO-K1 cells, PathHunter beta-arrestin, luminescence | P35414 | 0% DMSO wells, 100% apelin | activation, % at 20 µM | 0.11% of 330,000 active;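 active = activation more than six SD over the plate average, tested at 20 µM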;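 also: 0% = DMSO alone and 100% = apelin-13 at 10 nM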
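Assay system: engineered CHO-K1 APJ arrestin reporter cells; Amount: 1000 CHO-K1 reporter cells seeded per well; Dosing: one dose, 20 µM compound, 1% DMSO; Times: compound stimulation 90 min at 25 °C, detection 60 min; Measured by: luminescent beta-gal fragment complementation, chemiluminescent substrate; Read-out: APJ–arrestin association signal; Controls: DMSO vs Apelin-13 10 nM.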
CXCR6 inh = CXCR6 receptor inhibitors, primary screen, cell-based, beta-arrestin, luminescence, CHO-K1 PathHunter, 1536-well | C-X-C chemokine receptor type 6 (Homo sapiens), O00574 | 0.36% of 360,000 active | inhibition, % at 20 µM; in the data active = inhibition above about 34%, passing the limit was not always enough;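 also: antagonist mode with CXCL16 agonist at 10 nM final; 0% = 10 nM CXCL16 with DMSO and 100% = unstimulated wells without agonist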
EBI2 block = EBI2 receptor antagonists, beta-arrestin recruitment, primary screen, cell-based, luminescence, 7a,25-OHC stimulation, uHTS. 0.81% of 360,000 active. AID 651636, 2012. G-protein coupled receptor 183 (Homo sapiens), P32249. inhibition, % at 5 µM. 7a,25-OHC stimulated; in the data active = inhibition above about 38%;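 also: enzyme fragment complementation signal reports receptor beta-arrestin coupling in cells; 0% = agonist plus DMSO wells and 100% = wells without agonist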
CCR6 antagonist = CCR6 receptor antagonists, primary screen, cell-based, CHO-K1, luminescence, beta-arrestin, uHTS. C-C chemokine receptor type 6 (Homo sapiens), P51684. CHO-K1 CCR6 PathHunter beta-arrestin, CCL20-stimulated. inhibition, % at 20 µM. 0.49% of 340,000 active;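 active = compounds whose inhibition of the agonist-driven luminescence signal at 20 µM reaches about 50%, limit read from the data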;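 also: cells stimulated with CCL20 at 14 nM final; plate controls were DMSO with CCL20 for no effect and DMSO without agonist for full effect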
APJ antag confirm = APJ antagonists blocking beta-arrestin recruitment, confirmation, cell-based, luminescence, single concentration, uHTS hits; inhibition, % at 20 µM; shares compounds with APJ antagonist; 66% of 950 active; antagonist mode; AID 2766, 2010; in the data active = inhibition above about 50%
Numbers without * were called inactive; x = not tested or not shown. An excerpt weighted towards active compounds, which were near 1.5% of everything screened.

SMILES	APJ antagonist	APJ ag	CXCR6 inh	EBI2 block	CCR6 antagonist	APJ antag confirm
O=C(CNc1cccc(Cl)c1)c1ccc(Cl)cc1	73*	-16	41*	25	47	91*
COc1cc(/C=C2\SC(=O)N(c3cccc(Cl)c3)C2=O)cc([N+](=O)[O-])c1O	48*	-9	35	18	68*	59*
COc1cccc(Nc2ccc([N+](=O)[O-])c3nonc23)c1	41*	-6	18	-8	47	68*
O=C(CNC(=O)c1ccc(Br)o1)OCC(=O)c1cccc([N+](=O)[O-])c1	62*	-10	33	19	83*	62*
COc1ccc(-c2csc(NC(=S)NC(=O)c3cc4ccccc4o3)n2)cc1Br	45*	-3	5	-3	41	9
CCN1C=C(Cc2cccs2)C2=C(C1)C(c1cccs1)C(C#N)=C(N)O2 (stereo not drawn)	41*	-4	9	6	32	-14
CN(C)CCCN(C(=O)CCc1ccccc1)c1nc2ccc(F)cc2s1	6	-2	-6	1	6	x
CC(NC(=O)COc1ccccc1)C(=O)OCC(=O)c1cc2ccccc2o1 (stereo not drawn)	55*	-20	44*	13	89*	116*
CCC(C(=O)OCC(=O)Nc1ccc(OC)cc1OC)c1ccccc1 (stereo not drawn)	3	-1	-6	-3	10	x
COCCNC(=O)c1ccc(C)cc1C	-4	-3	-5	0	-3	x
C[C@H](CS)C(=O)N1CCC[C@H]1C(=O)O	1	5	3	-4	-9	x
CC1=Nc2ccccc2/C1=C/c1sc(=N)n(-c2nccs2)c1O	46*	-11	18	9	49	53*
CN1C(=O)/C(=C2/C=Cc3ccccc3N2CCCS(=O)(=O)O)SC1=S	47*	-9	38	0	58*	96*
O=C(CSc1nnnn1C1CC2C=CC1C2)Nc1ccc(C(=O)O)cc1 (stereo not drawn)	22	10	1	3	5	x
Cc1ccc2oc(Nc3nc(-c4ccccc4)cc(=O)[nH]3)nc2c1	54*	-8	x	x	58*	62*
COc1cccc(N2CC(C)Cn3c2nc2c3c(=O)[nH]c(=O)n2C)c1 (stereo not drawn)	46*	-6	44*	17	41	79*
Cc1ccc(C(=O)O)cc1NC(=O)CCc1c(C)noc1C	x	x	8	-10	x	x
COc1ccc(-n2c(O)c(/C=N/NS(=O)(=O)c3ccc(C)cc3)c3ccccc3c2=O)cc1OC	-16	0	-4	-8	16	x
Clc1ccc(-c2nnc(NCCN3CCCC3)c3ccccc23)cc1	26	-1	6	-6	19	x
COc1ccc(O)c(/C=N/NC(=O)c2ccc(N3CCCC3=O)cc2)c1	8	-2	8	-1	1	x
COc1ccc2c(c1)C(=O)[C@@H](O)[C@H](c1ccc(OC)c(Br)c1)O2	40*	-20	26	9	59*	80*
COc1cc(NC(=O)c2ccc(-c3cccnc3)c3ccoc23)cc(OC)c1OC	x	x	-5	-2	x	x
O=C(CN1C(=O)C2CC=CCC2C1=O)Nc1ccccc1N1CCCC1 (stereo not drawn)	9	-5	4	5	12	x
O=S(=O)(Nc1cccc2cccnc12)c1ccc(S(=O)(=O)N2CCCC2)cc1	68*	-17	34	12	45	48
Cc1ccc(-c2c3c(nc4sc(C(N)=O)c(N)c24)CCC3)cc1	8	-6	-1	-6	4	x
CCN(CC(=O)NCc1ccc(Cl)cc1)C(=O)/C=C/c1ccc(Cl)c([N+](=O)[O-])c1	-23	4	11	21	17	x
C=CCNc1oc(Cc2cccc3ccccc23)nc1C#N	3	-3	2	-4	7	x
O=c1c2ccccc2cnn1Cc1n[nH]c(=S)n1-c1ccc(F)c(Cl)c1	-6	-5	5	3	0	x
Cc1noc(/C=C/c2ccco2)c1S(=O)(=O)N1CCC(C(=O)NCc2ccco2)CC1	2	-4	-7	3	22	x
O=C(NCc1ccco1)c1ccc(Cn2c(=O)c3ccccc3n(Cc3ccc(Cl)cc3)c2=O)cc1	1	1	15	22	14	x
